Consider 7 compounds from publication PMC2729716 (Biochemistry, 2009).

Where no end group is shown, it is not given here.

For data set [1], the system named is HIV Vif. The settings on record: micromolar levels of chelator; cited from earlier work.
The nature of data set [2]: Zinc-induced aggregation by light scattering. The settings on record: 15 µM peptide, 1 molar equivalent Zn2+, 200 mM MOPS pH 7.4, 80 mM NaCl, 1.8 mM TCEP, 20 °C, 200 s. The data set is classed as physicochemical. Summed up:
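Wild-type and mutant peptides handled anaerobically in TCEP buffers; concentration set by A280 in 6M guanidine hydrochloride. Zn(NO3)2 hand-mixed into sample in a Peltier-held cuvette. Light scattering followed over time on a single-photon counting fluorometer; single exponential functions fitted to intensity versus time.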

The test system of data set [3] is GST-Cul5 (human Cul5 amino acids 1–384). In words: HCCHp pull-down by GST-Cul5. The settings on record: GST control, 40 µM Zn(NO3)2 vs no zinc. The data set is classed as binding. Summed up: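 GST-Cul5 (human Cul5 residues 1–384, from E. coli) immobilised on glutathione resin, 10 min at 4 °C, in 50 mM HEPES pH 7.4, 150 mM NaCl, 200 µM TCEP; 20 µM peptide added for 10 min; split, ±40 µM Zn(NO3)2 for 10 min; six washes; SDS-PAGE, SYPRO Ruby stain; bands normalised to a 27-kDa marker and quantified against peptide and GST-Cul5 standard curves.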

For `c1ccc(CN(CCN(Cc2ccccn2)Cc2ccccn2)Cc2ccccn2)nc1` [N,N,N′,N′-tetrakis-(2-pyridylmethyl) ethylenediamine], the “Effect of chelator on Cul5 recruitment and APOBEC3G degradation” value in data set [1] is “inhibits Cul5 recruitment and APOBEC3G degradation”.
As for “ELADQLIALYYFDCFSDSAIRKALLGHIVSPRCEYQAGHNKV (cysteines drawn unpaired) [H108A]”, the “Total change in scattered light intensity, rank order of peptides” value (“Total change” for short) in data set [2] is listed as “H108A < H139A < H127A < wild type < C114S < C114/133S < C133S”.
Same read-out and setting: for “ELADQLIHLYYFDCFSDSAIRKALLGAIVSPRCEYQAGHNKV (cysteines drawn unpaired) [H127A]” the value was “H108A < H139A < H127A < wild type < C114S < C114/133S < C133S”; for “ELADQLIHLYYFDCFSDSAIRKALLGHIVSPRCEYQAGANKV (cysteines drawn unpaired) [H139A]”, “H108A < H139A < H127A < wild type < C114S < C114/133S < C133S”.
For “ELADQLIHLYYFDCFSDSAIRKALLGHIVSPRCEYQAGHNKV (cysteines drawn unpaired) [HCCHp]”, the “Total change” value in data set [2] is on record as “H108A < H139A < H127A < wild type < C114S < C114/133S < C133S”. Moreover, in data set [3], the “Change in amount of HCCHp bound to GST when zinc was included” value is given as “did not increase significantly”.
Consider “ELADQLIHLYYFDCFSDSAIRKALLGHIVSPRSEYQAGHNKV [C133S]”, for which the “Total change” value in data set [2] is listed as “H108A < H139A < H127A < wild type < C114S < C114/133S < C133S”.
Regarding “ELADQLIHLYYFDSFSDSAIRKALLGHIVSPRCEYQAGHNKV [C114S]”, the “Total change” value in data set [2] is “H108A < H139A < H127A < wild type < C114S < C114/133S < C133S”.
